The source of these data is ChEMBL document CHEMBL1150387, “Development and experimental validation of a docking strategy for the generation of kinase-targeted libraries” (J Med Chem, 2008).

As a reminder, the inhibition is the share of the control response that was lost under treatment.

Each structure is given as a SMILES string.

Assay [1] concerns the target Receptor-type tyrosine-protein kinase FLT3 (Homo sapiens) (UniProt P36888). Kind of assay: Inhibition of FLT3 at 10 uM by HTRF assay relative to control. The method, boiled down:
(§1)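 HTRF kinase assay, one panel of kinases. Inhibitor stock 50 µM in 100% DMSO; tested at 10 µM. ATP and substrate at final levels near Km. Final buffer: 50 mM Hepes/NaOH pH 7.4, 40 µM Na3VO4, 0.005% Tween-20, 1 mM DTT, MnCl2 or MgCl2 at kinase-dependent levels. Started by adding ATP/substrate. Reaction run at room temperature, time varied by kinase. Detection mix in 50 mM Hepes pH 7.4, 0.1% BSA, 150 mM KF, incubated ≥1 h at room temperature. Activity expressed as % of uninhibited control; n=2.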
A general note: Time-resolved FRET reads energy transfer from a long-lived donor to a nearby acceptor.

Assay [2] has as its target T1, Ephrin type-B receptor 4 (Homo sapiens) (UniProt P54760).
T1 sequence (whole entry): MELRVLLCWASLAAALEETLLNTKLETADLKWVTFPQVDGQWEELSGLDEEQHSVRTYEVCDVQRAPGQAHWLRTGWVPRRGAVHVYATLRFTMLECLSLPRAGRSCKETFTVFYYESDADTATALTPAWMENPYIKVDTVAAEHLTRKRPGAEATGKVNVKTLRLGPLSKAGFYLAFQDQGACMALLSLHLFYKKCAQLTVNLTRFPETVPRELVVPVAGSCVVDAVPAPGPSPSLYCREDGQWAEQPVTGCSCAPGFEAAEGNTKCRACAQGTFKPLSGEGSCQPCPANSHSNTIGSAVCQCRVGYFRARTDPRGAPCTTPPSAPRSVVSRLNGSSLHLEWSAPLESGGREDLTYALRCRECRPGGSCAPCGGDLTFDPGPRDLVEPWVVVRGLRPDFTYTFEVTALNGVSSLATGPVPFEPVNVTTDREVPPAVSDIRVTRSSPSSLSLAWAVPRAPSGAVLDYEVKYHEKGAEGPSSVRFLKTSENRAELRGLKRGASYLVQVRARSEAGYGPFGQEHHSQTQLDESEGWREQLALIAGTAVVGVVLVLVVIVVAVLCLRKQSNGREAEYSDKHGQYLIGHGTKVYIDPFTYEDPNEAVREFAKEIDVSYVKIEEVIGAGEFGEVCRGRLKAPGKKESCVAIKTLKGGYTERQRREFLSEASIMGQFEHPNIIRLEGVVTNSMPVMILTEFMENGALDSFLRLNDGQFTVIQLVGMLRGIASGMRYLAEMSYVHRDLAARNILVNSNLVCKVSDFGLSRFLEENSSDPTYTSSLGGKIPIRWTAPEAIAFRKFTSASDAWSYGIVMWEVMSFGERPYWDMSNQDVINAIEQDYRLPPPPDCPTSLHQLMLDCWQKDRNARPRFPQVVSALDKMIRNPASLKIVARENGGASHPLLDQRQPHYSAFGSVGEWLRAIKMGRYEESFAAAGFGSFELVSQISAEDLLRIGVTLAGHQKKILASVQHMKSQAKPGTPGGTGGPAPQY
Put plainly: Inhibition of EphB4 at 10 uM by HTRF assay relative to control. The method in brief:
as §1

Assay [3] concerns the target Mitogen-activated protein kinase 1 (Homo sapiens) (UniProt P28482). Kind of assay: Inhibition of ERK2 at 10 uM by HTRF assay relative to control. The method in brief: as §1
The nature of assay [4]: Inhibition of PKA at 10 uM by HTRF assay relative to control. The method in brief: as §1
Assay [5] deals with RAC-alpha serine/threonine-protein kinase (Homo sapiens) (UniProt P31749). Put plainly: Inhibition of AKT1/PKBalpha at 10 uM by HTRF assay relative to control. The method in brief:
as §1

In assay [6] the target is T2, Tyrosine-protein kinase ZAP-70 (Homo sapiens) (UniProt P43403).
T2 sequence (whole entry): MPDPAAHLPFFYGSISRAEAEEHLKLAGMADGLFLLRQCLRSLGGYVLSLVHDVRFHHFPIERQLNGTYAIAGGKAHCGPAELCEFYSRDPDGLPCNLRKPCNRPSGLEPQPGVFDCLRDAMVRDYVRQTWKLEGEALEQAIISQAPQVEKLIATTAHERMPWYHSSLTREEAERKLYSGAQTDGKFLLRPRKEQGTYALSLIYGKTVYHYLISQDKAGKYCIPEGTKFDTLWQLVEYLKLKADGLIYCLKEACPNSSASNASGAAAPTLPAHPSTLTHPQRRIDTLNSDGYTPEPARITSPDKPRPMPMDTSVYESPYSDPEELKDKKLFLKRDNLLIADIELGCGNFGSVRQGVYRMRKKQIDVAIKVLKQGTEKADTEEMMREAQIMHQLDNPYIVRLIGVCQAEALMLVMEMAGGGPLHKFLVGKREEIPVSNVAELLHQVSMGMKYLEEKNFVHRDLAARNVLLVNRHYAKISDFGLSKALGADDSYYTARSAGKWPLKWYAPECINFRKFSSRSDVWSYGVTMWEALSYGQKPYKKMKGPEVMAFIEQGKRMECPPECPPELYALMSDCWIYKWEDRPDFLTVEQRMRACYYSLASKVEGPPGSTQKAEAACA
Kind of assay: Inhibition of ZAP70 at 10 uM by HTRF assay relative to control. The method in brief:
as §1

Assay [7] has as its target Tyrosine-protein kinase Lyn (Homo sapiens) (UniProt P07948). Put plainly: Inhibition of Lyn at 10 uM by HTRF assay relative to control. The method in brief:
as §1

Assay [8] concerns the target Focal adhesion kinase 1 (Homo sapiens) (UniProt Q05397). Put plainly: Inhibition of FAK at 10 uM by HTRF assay relative to control. The method, boiled down: as §1
Assay [9] concerns the target Tyrosine-protein kinase ABL1 (Homo sapiens) (UniProt P00519). Put plainly: Inhibition of Abl at 10 uM by HTRF assay relative to control. The method in brief: as §1
The target of assay [10] is Vascular endothelial growth factor receptor 2 (Homo sapiens) (UniProt P35968). Kind of assay: Inhibition of KDR at 10 uM by HTRF assay relative to control. The method, boiled down:
as §1

Chain of Receptor-type tyrosine-protein kinase FLT3 (Homo sapiens) (P36888 whole entry): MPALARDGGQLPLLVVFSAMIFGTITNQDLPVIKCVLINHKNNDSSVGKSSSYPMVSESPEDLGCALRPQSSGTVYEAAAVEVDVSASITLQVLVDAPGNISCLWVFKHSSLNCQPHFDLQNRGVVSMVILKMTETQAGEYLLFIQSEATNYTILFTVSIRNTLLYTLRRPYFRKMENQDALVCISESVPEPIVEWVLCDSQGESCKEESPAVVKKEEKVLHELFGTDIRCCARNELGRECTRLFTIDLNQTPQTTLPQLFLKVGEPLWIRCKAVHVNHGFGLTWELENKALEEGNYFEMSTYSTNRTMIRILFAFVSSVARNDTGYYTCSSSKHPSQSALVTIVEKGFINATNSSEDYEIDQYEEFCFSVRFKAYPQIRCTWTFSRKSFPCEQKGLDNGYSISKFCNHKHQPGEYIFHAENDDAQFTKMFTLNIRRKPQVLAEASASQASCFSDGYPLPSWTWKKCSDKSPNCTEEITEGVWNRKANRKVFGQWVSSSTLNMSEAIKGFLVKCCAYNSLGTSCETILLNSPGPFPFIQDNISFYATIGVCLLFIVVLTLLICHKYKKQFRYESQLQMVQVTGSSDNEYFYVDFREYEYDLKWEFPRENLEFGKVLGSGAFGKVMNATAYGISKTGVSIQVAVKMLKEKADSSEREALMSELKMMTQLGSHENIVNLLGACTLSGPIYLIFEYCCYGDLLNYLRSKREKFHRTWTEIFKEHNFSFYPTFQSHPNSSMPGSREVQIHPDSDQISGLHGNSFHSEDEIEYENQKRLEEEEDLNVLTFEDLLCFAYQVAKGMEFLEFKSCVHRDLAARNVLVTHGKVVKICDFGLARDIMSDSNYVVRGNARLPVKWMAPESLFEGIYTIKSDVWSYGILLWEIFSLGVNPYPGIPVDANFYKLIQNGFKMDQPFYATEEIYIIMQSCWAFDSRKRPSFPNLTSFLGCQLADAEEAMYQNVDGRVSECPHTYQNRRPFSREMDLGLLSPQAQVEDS
Chain of Tyrosine-protein kinase ABL1 (Homo sapiens) (P00519 whole entry): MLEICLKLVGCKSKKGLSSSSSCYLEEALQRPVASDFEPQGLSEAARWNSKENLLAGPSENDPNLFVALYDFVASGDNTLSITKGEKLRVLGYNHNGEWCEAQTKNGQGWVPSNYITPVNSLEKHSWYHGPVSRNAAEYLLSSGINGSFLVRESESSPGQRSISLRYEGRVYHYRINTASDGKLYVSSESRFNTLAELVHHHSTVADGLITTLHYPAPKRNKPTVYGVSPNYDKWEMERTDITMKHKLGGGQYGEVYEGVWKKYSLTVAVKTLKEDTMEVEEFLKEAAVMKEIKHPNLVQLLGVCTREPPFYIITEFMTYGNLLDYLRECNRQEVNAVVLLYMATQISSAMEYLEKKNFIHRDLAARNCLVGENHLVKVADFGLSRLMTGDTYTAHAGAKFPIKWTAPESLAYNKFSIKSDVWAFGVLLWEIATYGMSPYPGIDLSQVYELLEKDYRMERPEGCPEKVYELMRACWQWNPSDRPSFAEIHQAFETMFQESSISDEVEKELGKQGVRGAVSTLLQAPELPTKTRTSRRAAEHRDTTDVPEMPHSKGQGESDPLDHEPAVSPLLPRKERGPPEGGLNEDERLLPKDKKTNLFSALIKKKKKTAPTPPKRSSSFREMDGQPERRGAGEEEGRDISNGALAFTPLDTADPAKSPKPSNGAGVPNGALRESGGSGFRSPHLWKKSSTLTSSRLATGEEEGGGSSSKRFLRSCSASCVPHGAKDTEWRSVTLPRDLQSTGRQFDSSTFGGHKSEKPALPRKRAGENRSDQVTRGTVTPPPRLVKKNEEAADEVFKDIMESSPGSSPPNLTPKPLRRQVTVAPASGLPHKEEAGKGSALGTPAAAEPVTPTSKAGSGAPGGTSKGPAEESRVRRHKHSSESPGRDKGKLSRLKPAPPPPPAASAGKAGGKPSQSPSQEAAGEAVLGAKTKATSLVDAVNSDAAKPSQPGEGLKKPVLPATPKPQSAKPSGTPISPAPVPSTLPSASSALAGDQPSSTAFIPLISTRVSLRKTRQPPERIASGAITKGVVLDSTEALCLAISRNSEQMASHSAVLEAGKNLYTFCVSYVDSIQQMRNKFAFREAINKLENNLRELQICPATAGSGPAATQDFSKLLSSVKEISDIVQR
Chain of Focal adhesion kinase 1 (Homo sapiens) (Q05397 2-1052 limits assumed): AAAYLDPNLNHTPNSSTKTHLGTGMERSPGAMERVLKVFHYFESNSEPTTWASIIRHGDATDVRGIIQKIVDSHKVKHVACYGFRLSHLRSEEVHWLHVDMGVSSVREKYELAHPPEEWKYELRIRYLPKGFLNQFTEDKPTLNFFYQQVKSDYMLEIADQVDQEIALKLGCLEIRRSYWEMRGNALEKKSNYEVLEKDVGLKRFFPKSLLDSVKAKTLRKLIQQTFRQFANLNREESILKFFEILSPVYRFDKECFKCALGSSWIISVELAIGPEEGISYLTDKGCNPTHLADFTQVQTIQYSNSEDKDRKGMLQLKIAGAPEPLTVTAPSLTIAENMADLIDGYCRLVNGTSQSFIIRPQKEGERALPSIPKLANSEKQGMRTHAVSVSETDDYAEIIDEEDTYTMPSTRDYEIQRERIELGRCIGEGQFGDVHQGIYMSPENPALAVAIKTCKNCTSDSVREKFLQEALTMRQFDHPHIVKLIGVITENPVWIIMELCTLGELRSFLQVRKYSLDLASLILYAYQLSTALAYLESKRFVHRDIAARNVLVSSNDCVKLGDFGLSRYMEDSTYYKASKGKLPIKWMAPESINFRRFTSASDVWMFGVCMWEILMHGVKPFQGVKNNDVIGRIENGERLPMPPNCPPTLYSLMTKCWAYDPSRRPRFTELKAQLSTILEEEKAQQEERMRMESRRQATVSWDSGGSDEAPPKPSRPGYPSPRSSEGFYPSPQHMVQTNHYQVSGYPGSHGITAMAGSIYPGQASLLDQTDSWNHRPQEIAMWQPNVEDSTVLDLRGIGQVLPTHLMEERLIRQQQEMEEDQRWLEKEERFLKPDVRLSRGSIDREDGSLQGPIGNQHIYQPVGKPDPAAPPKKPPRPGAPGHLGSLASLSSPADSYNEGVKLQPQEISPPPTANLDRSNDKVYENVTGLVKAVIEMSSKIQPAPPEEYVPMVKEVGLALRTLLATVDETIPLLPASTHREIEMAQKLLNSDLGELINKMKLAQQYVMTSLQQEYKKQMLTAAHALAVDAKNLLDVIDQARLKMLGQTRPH
Chain of RAC-alpha serine/threonine-protein kinase (Homo sapiens) (P31749 whole entry): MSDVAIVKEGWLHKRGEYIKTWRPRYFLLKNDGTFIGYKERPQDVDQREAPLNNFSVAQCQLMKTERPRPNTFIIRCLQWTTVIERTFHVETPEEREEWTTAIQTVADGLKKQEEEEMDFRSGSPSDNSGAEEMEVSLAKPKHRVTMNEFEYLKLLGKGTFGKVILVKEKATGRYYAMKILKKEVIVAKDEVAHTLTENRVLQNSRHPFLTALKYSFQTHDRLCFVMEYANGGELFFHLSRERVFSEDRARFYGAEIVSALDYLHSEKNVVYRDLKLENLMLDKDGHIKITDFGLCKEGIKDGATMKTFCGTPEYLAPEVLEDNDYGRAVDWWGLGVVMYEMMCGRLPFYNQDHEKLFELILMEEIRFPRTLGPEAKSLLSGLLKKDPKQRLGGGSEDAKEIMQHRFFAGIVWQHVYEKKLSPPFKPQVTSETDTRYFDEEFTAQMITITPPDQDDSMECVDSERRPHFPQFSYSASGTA
Chain of Tyrosine-protein kinase Lyn (Homo sapiens) (P07948 2-512 limits assumed): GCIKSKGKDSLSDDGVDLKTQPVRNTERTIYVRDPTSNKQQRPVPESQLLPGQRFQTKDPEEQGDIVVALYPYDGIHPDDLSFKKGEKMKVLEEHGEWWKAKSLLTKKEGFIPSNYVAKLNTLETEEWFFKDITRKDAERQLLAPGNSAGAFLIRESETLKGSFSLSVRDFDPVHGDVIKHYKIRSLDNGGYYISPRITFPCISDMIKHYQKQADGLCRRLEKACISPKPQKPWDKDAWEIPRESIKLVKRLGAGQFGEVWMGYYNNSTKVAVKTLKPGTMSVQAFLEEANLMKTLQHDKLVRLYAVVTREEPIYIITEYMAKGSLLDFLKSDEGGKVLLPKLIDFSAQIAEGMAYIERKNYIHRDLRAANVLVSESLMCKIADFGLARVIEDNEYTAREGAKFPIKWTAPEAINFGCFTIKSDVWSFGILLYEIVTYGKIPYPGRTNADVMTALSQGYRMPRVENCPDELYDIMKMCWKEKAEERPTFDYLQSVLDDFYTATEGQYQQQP
Chain of Mitogen-activated protein kinase 1 (Homo sapiens) (P28482 whole entry): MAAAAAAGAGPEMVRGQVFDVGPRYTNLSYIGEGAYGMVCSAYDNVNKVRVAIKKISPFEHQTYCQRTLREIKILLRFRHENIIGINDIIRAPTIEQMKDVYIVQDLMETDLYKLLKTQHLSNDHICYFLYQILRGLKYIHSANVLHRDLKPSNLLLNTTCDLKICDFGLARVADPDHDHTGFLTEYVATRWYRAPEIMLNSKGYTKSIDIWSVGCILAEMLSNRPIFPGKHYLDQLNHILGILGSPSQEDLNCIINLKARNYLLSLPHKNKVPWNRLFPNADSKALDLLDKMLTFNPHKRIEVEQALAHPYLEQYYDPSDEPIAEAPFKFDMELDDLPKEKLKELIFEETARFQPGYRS

Take `Cc1cccc(Nc2nccc3c2CN(C(=O)c2cc(C)n(C)c2C)CC3)c1`: the inhibition in assay [1] worked out at 0%; in [2], 0%; in [3], 6%; in [4], 0%; in [5] it was 0%; in assay [6], 4%. Moreover, the inhibition in assay [7] turned out to be 6%; in assay [8], 1%; in [9] it was 0%; in assay [10], 0%.

As to `O=C(COc1ccccc1)N1CCN(c2nccc(Nc3ccc4ncsc4c3)n2)CC1`, the inhibition in [1] was found to be 0%; in assay [2] it was 0%; in [3] it was 0%; in [4] it was 2%; in [5], 1%; in [6] it was 0%. The inhibition in assay [7] is 12%; in [8], 15%; in assay [9], 8%; in [10] it was 35%.

Turning to `CC(=O)CCCCC(=O)N1CCN(c2nccc(Oc3cccc(C)c3)n2)CC1`, the inhibition in assay [1], in [2], in assay [3], in [4], in [5] and in assay [6] was 0% throughout. Moreover, the inhibition in assay [7] is 3%; in assay [8], 4%; in [9], 1%; in assay [10], 14%.

Take `COC[C@@H]1CCCN1C(=O)[C@@H]1CCCN1c1nccc(Nc2ccccc2)n1`: the inhibition amounted to 0% in assay [1]; 0% in [2]; 0% in [3]; 0% in [4]; 0% in assay [5]; 6% in assay [6]. The inhibition in [7] was found to be 0%; in assay [8] it was 0%; in assay [9], 3%; in assay [10], 4%.

In the case of `COc1cccc(Nc2cc(N3CCC[C@H]3C(=O)NCCN3CCCCC3)nc(N)n2)c1`, the inhibition in [1] turned out to be 0%; in assay [2], 0%; in assay [3], 0%; in [4] it was 0%; in [5], 2%; in assay [6], 2%. For the same molecule, the inhibition came to 8% in assay [7], 4% in [8], 11% in [9] and 5% in [10].

As for `Nc1nc(N2CCOCC2)cc(N2CCC(C(=O)NCc3cccs3)CC2)n1`, the inhibition in assay [1] turned out to be 0%; in assay [2], 0%; in assay [3] it was 0%; in assay [4], 0%; in assay [5] it was 0%; in [6], 3%. Also, the inhibition in [7] was found to be 7%; in assay [8] it was 3%; in assay [9] it was 0%; in assay [10] it was 17%.

`COc1ccc(NC(=O)Cc2ccc(Nc3cc(N(C)c4cccc(C)c4)ncn3)cc2)cn1`: the inhibition in assay [1] is 11%; in [2] it was 0%; in [3], 4%; in assay [4] it was 0%; in [5] it was 0%; in assay [6] it was 2%. The inhibition in assay [7] stood at 18%; in assay [8], 5%; in [9], 13%; in [10], 8%.

Regarding `Cc1cccc(N(C)c2cc(Nc3cccc(C(=O)NCc4ccc(N(C)C)cc4)c3)ncn2)c1`, the inhibition was 21% in [1]; 4% in [2]; 3% in assay [3]; 0% in assay [4]; 0% in assay [5]; 4% in assay [6]. In addition, the inhibition in assay [7] came to 9%; in assay [8] it was 9%; in assay [9] it was 11%; in assay [10], 0%.

With `COc1cccc(Nc2cc(Nc3cccc(C(=O)N(C)CCc4ccccn4)c3)nc(N)n2)c1`, the inhibition came to 0% in assay [1]; 0% in assay [2]; 0% in [3]; 0% in assay [4]; 1% in assay [5]; 3% in assay [6]. Also, the inhibition in [7] was 9%; in assay [8], 11%; in assay [9], 8%; in [10], 7%.

Turning to `O=C(C1CCN(c2nccc(Nc3ccccc3)n2)CC1)N1CC[C@@H](O)C1`, the inhibition in [1] came to 0%; in assay [2], 0%; in assay [3] it was 0%; in [4], 0%; in assay [5], 0%; in assay [6], 3%. For the same molecule, the inhibition came to 14% in assay [7], 0% in assay [8], 8% in assay [9] and 4% in [10].

`Cc1cccc(N(C)c2cc(Nc3cccc(C(=O)N(CC(C)C)CC(C)C)c3)ncn2)c1`: the inhibition in assay [1] is 0%; in [2] it was 0%; in assay [3] it was 6%; in assay [4] it was 2%; in assay [5], 0%; in assay [6] it was 0%. Further, the inhibition in assay [7] was found to be 2%; in [8] it was 1%; in assay [9], 10%; in assay [10] it was 5%.

With `CN(C)CC(C)(C)CNC(=O)c1cccc(Nc2nccc(Nc3ccc4ncsc4c3)n2)c1`, the inhibition in assay [1] stood at 99%; in assay [2], 18%; in assay [3], 13%; in [4], 12%; in [5], 0%; in assay [6], 18%. The inhibition in assay [7] turned out to be 75%; in assay [8] it was 97%; in [9], 96%; in assay [10] it was 89%.

`CN(C)CC(C)(C)CNC(=O)[C@@H]1CCCN1c1nccc(Nc2ccccc2)n1`: the inhibition was 0% in assay [1]; 0% in assay [2]; 0% in [3]; 0% in assay [4]; 0% in assay [5]; 1% in [6]. In addition, the inhibition in assay [7] was 13%; in [8], 4%; in [9] it was 0%; in [10] it was 5%.

In the case of `COC(=O)C(CO)NC(=O)[C@@H]1CCCN1c1nccc(Oc2cccc(C)c2)n1` (stereo not given in full), the inhibition is 0% in [1]; 0% in [2]; 1% in [3]; 0% in assay [4]; 0% in assay [5]; 0% in [6]. Moreover, the inhibition in [7] is 6%; in [8], 6%; in [9], 10%; in assay [10], 5%.

For the molecule `O=C(c1nc(SCc2ccc(Cl)cc2)n2ccccc12)N1CCN(c2cc(Nc3cccc(Br)c3)ncn2)CC1`, the inhibition in assay [1] was found to be 0%; in assay [2], 0%; in assay [3] it was 1%; in assay [4] it was 1%; in assay [5], 0%; in assay [6], 1%. For the same molecule, the inhibition was 4% in assay [7], 1% in [8], 10% in assay [9] and 0% in assay [10].

Turning to `Cc1ccc(CN2CCN(c3nccc(C(C#N)c4ccccn4)n3)CC2)cc1` (stereo not given), the inhibition was 0% in assay [1]; 0% in assay [2]; 0% in assay [3]; 0% in assay [4]; 0% in [5]; 4% in assay [6]. Further, the inhibition is 3% in [7], 3% in assay [8], 5% in [9] and 0% in [10].
